Test results reported in ChEMBL document CHEMBL1142770, “Structure-activity relationships of 1,3,5-triazine-2,4,6-triones as human gonadotropin-releasing hormone receptor antagonists” (Bioorg Med Chem Lett, 2005).

What was measured:
[1] = Intrinsic clearance in human liver microsomes(HLM) for metabolic stability; type: ADME, Microsome; settings: read-out: CI
[2] = biological target: T1, Gonadotropin-releasing hormone receptor (Homo sapiens, UniProt P30968); test: In vitro ability to inhibit des-Gly[125I-Tyr, DLeu, NMeLeu,Pro-NEt]-GnRH radioligand binding to the cloned human GnRH receptor stably expressed in HEK293 cells; type: cell-based
T1 sequence (P30968 whole entry): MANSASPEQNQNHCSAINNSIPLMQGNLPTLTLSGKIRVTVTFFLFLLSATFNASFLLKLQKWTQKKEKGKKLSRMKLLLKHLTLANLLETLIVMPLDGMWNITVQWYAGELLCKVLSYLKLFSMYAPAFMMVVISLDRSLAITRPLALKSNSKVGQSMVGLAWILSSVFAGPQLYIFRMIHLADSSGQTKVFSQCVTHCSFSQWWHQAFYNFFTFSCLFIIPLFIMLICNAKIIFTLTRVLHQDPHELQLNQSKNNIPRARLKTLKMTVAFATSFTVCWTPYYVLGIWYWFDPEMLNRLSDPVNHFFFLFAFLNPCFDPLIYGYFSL
Method in brief: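 A standard antagonist on each plate controlled for plate-to-plate variation. Key compounds were run in three to eight independent experiments.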

Compound	CLint scaled [1] [mL/min/kg]	Ki [2] [µM]
COc1cccc(-n2c(=O)n(Cc3ccccc3F)c(=O)n(C[C@H](N)c3ccccc3)c2=O)c1F	–	0.011
COc1cccc(-n2c(=O)n(Cc3c(F)cccc3C(F)(F)F)c(=O)n(C[C@H](N)c3ccccc3)c2=O)c1F	–	0.003
COc1ccccc1Cn1c(=O)n(C[C@H](N)c2ccccc2)c(=O)n(-c2cccc(OC)c2F)c1=O	–	0.12
COc1cccc(-n2c(=O)n(Cc3ccccc3Cl)c(=O)n(C[C@H](N)c3ccccc3)c2=O)c1F	–	0.02
COc1cccc(-n2c(=O)n(CCC(N)c3cccs3)c(=O)n(Cc3c(F)cccc3F)c2=O)c1 (centres undefined)	–	0.027
COc1cccc(-n2c(=O)n(Cc3c(F)cccc3F)c(=O)n(CC(N)CC(C)C)c2=O)c1F (centres undefined)	–	0.62
COc1cccc(-n2c(=O)n(Cc3c(F)cccc3Cl)c(=O)n(C[C@H](N)c3ccccc3)c2=O)c1F	–	0.005
COc1cccc(-n2c(=O)n(CCC(N)c3ccccc3F)c(=O)n(Cc3c(F)cccc3F)c2=O)c1 (centres undefined)	–	0.8
COc1cccc(-n2c(=O)n(CC[C@H](N)c3ccccc3)c(=O)n(Cc3c(F)cccc3F)c2=O)c1F	–	0.024
COc1cccc(-n2c(=O)n(CCC(N)c3ccccc3)c(=O)n(Cc3c(F)cccc3F)c2=O)c1 (centres undefined)	–	0.07
COc1cccc(-n2c(=O)n(CCC(N)c3cccnc3)c(=O)n(Cc3c(F)cccc3F)c2=O)c1 (centres undefined)	–	0.58
COc1cccc(-n2c(=O)n(CC3CCCCC3)c(=O)n(C[C@H](N)c3ccccc3)c2=O)c1F	–	> 10
COc1cccc(-n2c(=O)n(Cc3c(F)cccc3F)c(=O)n(C[C@H](N)c3ccccc3)c2=O)c1F	–	0.009
COc1cccc(-n2c(=O)n(Cc3c(Cl)cccc3C#N)c(=O)n(C[C@H](N)c3ccccc3)c2=O)c1F	–	0.073
COc1cccc(-n2c(=O)n(Cc3c(F)cccc3Br)c(=O)n(C[C@H](N)c3ccccc3)c2=O)c1F	158	–
COc1cccc(-n2c(=O)n(Cc3c(Cl)cccc3Cl)c(=O)n(C[C@H](N)c3ccccc3)c2=O)c1F	–	0.036

Second part, the molecule after the results:

CLint scaled [1] [mL/min/kg]	Ki [2] [µM]	Compound
249	–	COc1cccc(-n2c(=O)n(Cc3ccccc3C#N)c(=O)n(C[C@H](N)c3ccccc3)c2=O)c1F
–	0.066	COc1cccc(-n2c(=O)n(CCC(N)c3cccc(F)c3)c(=O)n(Cc3c(F)cccc3F)c2=O)c1 (centres undefined)
–	0.12	COc1cccc(-n2c(=O)n(Cc3c(F)cccc3F)c(=O)n(CC(N)c3ccccc3F)c2=O)c1 (centres undefined)
–	0.083	COc1cccc(-n2c(=O)n(CCC(N)c3ccc(F)cc3)c(=O)n(Cc3c(F)cccc3F)c2=O)c1 (centres undefined)
–	0.029	COc1cccc(-n2c(=O)n(Cc3ccccc3C)c(=O)n(C[C@H](N)c3ccccc3)c2=O)c1F
–	0.02	COc1cccc(-n2c(=O)n(Cc3c(F)cccc3F)c(=O)n(CC(N)c3ccccc3F)c2=O)c1F (centres undefined)
–	0.075	COc1cccc(-n2c(=O)n(CCC(N)c3ccccc3C)c(=O)n(Cc3c(F)cccc3F)c2=O)c1 (centres undefined)
–	0.066	COc1cccc(-n2c(=O)n(Cc3cccnc3Cl)c(=O)n(C[C@H](N)c3ccccc3)c2=O)c1F
–	0.028	COc1cccc(-n2c(=O)n(Cc3c(F)cccc3F)c(=O)n(CC(CN)c3ccccc3)c2=O)c1 (centres undefined)
–	0.63	COc1cccc(-n2c(=O)n(C[C@H](N)c3ccccc3)c(=O)n(C(C)c3c(F)cccc3F)c2=O)c1F (some centres undefined)
–	0.18	COc1cccc(-n2c(=O)n(CCC(N)c3ccccc3Cl)c(=O)n(Cc3c(F)cccc3F)c2=O)c1 (centres undefined)
–	1.5	COc1cccc(-n2c(=O)n(CC[C@H](N)CC(C)C)c(=O)n(Cc3c(F)cccc3F)c2=O)c1F
146	–	COc1cccc(-n2c(=O)n(Cc3ccccc3OC(F)(F)F)c(=O)n(C[C@H](N)c3ccccc3)c2=O)c1F
